# Measurements pooled from the literature.
# Compare with care: the assays were run in different laboratories.
# CDK3 with cyclin E: Cyclin-dependent kinase 3, with cyclin E (CDK3, Homo sapiens, UniProt Q00526)
# CDK3: Cyclin-dependent kinase 3 (CDK3, Homo sapiens, UniProt Q00526)
# CDK3 with cyclin E1: Cyclin-dependent kinase 3, with cyclin E1 (CDK3, Homo sapiens, UniProt Q00526)
SMILES,target,assay,setting,measurement,result
Cc1ccc(C(=O)NCc2ccsc2)cc1C#Cc1cn(C(C)C)c2ncnc(N)c12,CDK3 with cyclin E,"enzyme activity, inhibitor",1 µM,activity vs control,98%
Cc1ccc(Nc2nccc(N(C)c3ccc4c(C)n(C)nc4c3)n2)cc1S(N)(=O)=O,CDK3 with cyclin E,"enzyme activity, inhibitor",10 µM,inhibition,8%
Nc1ncnc2occ(-c3ccc(NC(=O)Nc4cc(C(F)(F)F)ccc4F)cc3)c12,CDK3,"cell-free assay, inhibitor",20 µM,remaining signal,0.05%
O=C(Nc1cnn(-c2csc(C(=O)NC3COC3)c2)c1)Nc1c(F)cccc1Cl,CDK3 with cyclin E,"enzyme activity, inhibitor",5 µM,remaining activity,92.2%
COc1cccc(CNC(=O)c2nc3scc(COCc4ccc(C(=O)O)cc4)c3c(=O)[nH]2)c1,CDK3,"cell-free assay, competition with immobilised ligand",1 µM,remaining binding,100%
CCCS(=O)(=O)Nc1ccc(F)c(C(=O)c2c[nH]c3ncc(-c4ccc(Cl)cc4)cc23)c1F,CDK3 with cyclin E,"enzyme activity, inhibitor",1 µM,inhibition,< 10%
CC(C)(C)c1nc2c(s1)c1nc(N)ncc1c1ccc(NS(=O)(=O)c3c(F)cccc3F)c(F)c12,CDK3 with cyclin E1,"enzyme activity, inhibitor, radiometric",1 µM,remaining activity,98%
O=C(NCc1ncc(C(F)(F)F)cc1Cl)c1ccc2c(c1)C1(CCS(=O)(=O)CC1)[C@@H](C1CC1)N2S(=O)(=O)c1ccc(F)cc1,CDK3,"cell-free assay, competition with immobilised ligand",1 µM,remaining binding,41%
Cc1ccc(C(=O)Nc2ccc(CN3CCN(C)CC3)c(C(F)(F)F)c2)cc1C#Cc1cnc2cccnn12,CDK3,"enzyme activity, inhibitor",23.5 nM,remaining activity,95%
CNC(=O)c1cc(Oc2ccc(NC(=O)Nc3ccc(Cl)c(C(F)(F)F)c3)cc2)ccn1,CDK3 with cyclin E,"enzyme activity, inhibitor",10 µM,inhibition,0%
Cc1nccc(COC(=O)N2C[C@@H]3[C@@H](CNC(=O)c4ccc5[nH]nnc5c4)[C@@H]3C2)n1,CDK3,"cell-free assay, competition with immobilised ligand",1 µM,remaining binding,97%
Oc1cccc(-c2nc(N3CCOCC3)c3oc4ncccc4c3n2)c1,CDK3 with cyclin E,cell-free assay,0.5 µM,remaining signal,93.9%
Cc1cc(NC(=O)c2cccc3cc(-c4cccc5[nH]nc(N)c45)ccc23)ccc1F,CDK3 with cyclin E,"enzyme activity, inhibitor",0.1 µM,activity vs control,96%
CN(C)CC#Cc1ccc(OCCCc2sc(N3CCc4cccc(C(=O)Nc5nc6ccccc6s5)c4C3)nc2C(=O)O)c(F)c1,CDK3,"cell-free assay, competition with immobilised ligand",1 µM,remaining binding,68%
Cc1sc(C(=O)NC2COC2)cc1-n1cc(NC(=O)Nc2c(F)cccc2Cl)cn1,"Cyclin-dependent kinase 3, with cyclin E2 (CDK3, Homo sapiens, UniProt Q00526)","enzyme activity, inhibitor",10 µM,remaining activity,103%
CCN(CC)CCNC(=O)c1c(C)[nH]c(/C=C2\C(=O)Nc3ccc(F)cc32)c1C,CDK3 with cyclin E,"enzyme activity, inhibitor",0.3 µM,inhibition,1%
CO[C@@H](C)c1c(Nc2ccc([C@@H](N(C)C(=O)C3CCS(=O)(=O)CC3)C(F)(F)F)cc2)cnc2cc(Cl)nn12,CDK3,"cell-free assay, competition with immobilised ligand",1 µM,remaining binding,88%
CS(=O)(=O)Nc1cccc(-c2csc(NC(=O)CSc3nc4nccnc4c(=O)n3CCc3ccccc3)n2)c1,CDK3 with cyclin E1,"enzyme activity, inhibitor",10 µM,inhibition,2%
Cc1nc(C2CCN(C(=O)c3ccc(OC(F)(F)F)cc3N)CC2)c2ncc(N3CCN(C)CC3)cc2n1,CDK3,"cell-free assay, competition with immobilised ligand",1 µM,remaining binding,100%
Cc1ccc(-n2nc(C(C)(C)C)cc2NC(=O)Nc2ccc(OCCN3CCOCC3)c3ccccc23)cc1,CDK3 with cyclin E,"enzyme activity, inhibitor",10 µM,inhibition,-10%
O=C(Nc1cnn(-c2csc(C(=O)NC3COC3)c2)c1)Nc1ccccc1Cl,CDK3 with cyclin E,"enzyme activity, inhibitor",5 µM,remaining activity,107%
NS(=O)(=O)c1cc(NC(=O)C2(c3ccccc3Cl)CC2)ccc1Oc1cccc(Cl)c1,CDK3,"cell-free assay, competition with immobilised ligand",1 µM,remaining binding,90%
O=C1NC(=O)c2cc(Nc3ccc(F)cc3)c(Nc3ccc(F)cc3)cc21,CDK3 with cyclin E,cell-free assay,0.5 µM,remaining signal,98.9%
